One experiment relates to T-47D^Y537S cells. The experiment in a line: Cell viability assay. It is filed as cell-based, human. To be noted: 72 h, read-out: T-47D^Y537S IC50.
The test system of another experiment is T-47D cells. As to the kind of experiment: Cell viability assay. To be noted: 72 h, read-out: T-47D IC50. The class given is cell-based, human.
The next experiment relates to MCF-7 cells. As to the kind of experiment: Cell viability assay. It is filed as cell-based, human. Particulars: read-out: MCF-7 IC50.
The next experiment has as its target human ERβ LBD (Homo sapiens, UniProt Q92731). As to the kind of experiment: Competitive fluorescence polarization binding assay, ERβ. Particulars: for RBA ERβ: IC50 estradiol/IC50 compound × 100, estradiol = 100%. Background: Polarisation of emitted light reports the rotation of a fluorescent probe.
The next experiment has as its target T1, ERα (Homo sapiens, UniProt P03372).
T1 sequence (P03372 1-595): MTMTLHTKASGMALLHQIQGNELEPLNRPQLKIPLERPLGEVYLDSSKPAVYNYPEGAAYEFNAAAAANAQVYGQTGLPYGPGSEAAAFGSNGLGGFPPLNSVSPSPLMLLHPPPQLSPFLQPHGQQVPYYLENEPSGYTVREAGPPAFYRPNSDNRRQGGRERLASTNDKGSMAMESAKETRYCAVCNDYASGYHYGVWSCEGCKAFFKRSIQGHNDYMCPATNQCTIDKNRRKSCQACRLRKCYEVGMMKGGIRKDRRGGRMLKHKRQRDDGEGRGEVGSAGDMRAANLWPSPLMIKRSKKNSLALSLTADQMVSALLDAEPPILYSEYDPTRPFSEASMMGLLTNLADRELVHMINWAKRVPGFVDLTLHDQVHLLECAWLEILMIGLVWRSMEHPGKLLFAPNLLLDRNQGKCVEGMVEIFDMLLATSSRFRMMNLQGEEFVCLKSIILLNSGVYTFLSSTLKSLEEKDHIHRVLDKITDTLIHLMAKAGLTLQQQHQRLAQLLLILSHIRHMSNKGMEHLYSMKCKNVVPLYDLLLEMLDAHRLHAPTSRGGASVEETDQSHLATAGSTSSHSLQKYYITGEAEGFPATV
The experiment in a line: Immunoblot analysis of ERα degradation in MCF-7 cells. The class given is cell-based. Particulars: MCF-7 cells, 1 or 5 μmol/L.

A further experiment concerns T-47D^D538G cells. As to the kind of experiment: Cell viability assay. The class given is cell-based, human. To be noted: 72 h, read-out: T-47D^D538G IC50.
The next experiment addresses T2, human ERα LBD (Homo sapiens, UniProt P03372).
T2 sequence (P03372 311-547 limits assumed): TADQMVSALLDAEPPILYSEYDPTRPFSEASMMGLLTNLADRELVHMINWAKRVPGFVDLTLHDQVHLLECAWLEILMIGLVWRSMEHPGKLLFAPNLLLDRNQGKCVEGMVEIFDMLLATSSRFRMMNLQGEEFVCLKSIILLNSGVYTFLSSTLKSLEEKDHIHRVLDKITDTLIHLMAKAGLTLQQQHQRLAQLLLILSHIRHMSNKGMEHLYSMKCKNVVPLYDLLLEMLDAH
The experiment in a line: Competitive fluorescence polarization binding assay, ERα. To be noted: for RBA ERα: IC50 estradiol/IC50 compound × 100, estradiol = 100%; for α/β ratio: ratio of RBA ERα to RBA ERβ.

The next experiment relates to LCC-2 cells. As to the kind of experiment: Cell viability assay on tamoxifen-resistant LCC-2 cells. The class given is cell-based. To be noted: Homo sapiens, LCC2, read-out: LCC-2 IC50.
For another experiment, the target named is ERβ (Homo sapiens, UniProt Q92731). The experiment in a line: ER transcriptional activity. It is filed as cell-based. Particulars: with 10 nmol/L 17β-estradiol.
Chain of ERβ (Q92731 whole entry): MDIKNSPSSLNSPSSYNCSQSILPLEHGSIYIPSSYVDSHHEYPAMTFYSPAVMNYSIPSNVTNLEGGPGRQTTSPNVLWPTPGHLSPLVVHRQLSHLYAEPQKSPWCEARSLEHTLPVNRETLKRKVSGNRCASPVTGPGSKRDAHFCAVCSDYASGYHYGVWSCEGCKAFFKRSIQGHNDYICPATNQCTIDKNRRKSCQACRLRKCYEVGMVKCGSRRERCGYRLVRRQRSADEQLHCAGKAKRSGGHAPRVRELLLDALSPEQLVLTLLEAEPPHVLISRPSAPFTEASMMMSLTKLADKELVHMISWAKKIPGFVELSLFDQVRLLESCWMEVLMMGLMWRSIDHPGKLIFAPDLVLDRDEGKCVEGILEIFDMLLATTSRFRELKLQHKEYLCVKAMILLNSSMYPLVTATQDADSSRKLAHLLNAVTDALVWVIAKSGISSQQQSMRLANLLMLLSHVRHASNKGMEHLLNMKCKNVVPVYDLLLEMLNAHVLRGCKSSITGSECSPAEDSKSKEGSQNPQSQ
The test system of another experiment is MCF-7 tumor xenograft. The experiment in a line: MCF-7 tumor xenograft model in BALB/c nude mice. It is filed as in vivo. Particulars: 4 mg/kg ip every other day, Day 32. The essentials:
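Female BALB/c nude mice (15–18 g, 5 weeks old) received 1 × 10⁷ MCF-7 cells in 100 μL PBS into the right axillary mammary fat pad. Tumour volume (W² × L × 0.5) and body weight were measured every 2 days. Mice were sacrificed on Day 33. Tumours were assessed by IHC (Ki-67, ERα) and ERα Western blot.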

Each structure is given as a SMILES string. “And” between values parts separate entries of the source, which are not always exact repeats. Equal entries are not always repeated. Where two headings read alike, the source gives them in different places.

One may read the IC50 as the concentration at which inhibition is half-maximal. The Ki is the equilibrium dissociation constant of an inhibitor or competing ligand from its target.

Chain of human ERβ LBD (Q92731 264-498 limits assumed): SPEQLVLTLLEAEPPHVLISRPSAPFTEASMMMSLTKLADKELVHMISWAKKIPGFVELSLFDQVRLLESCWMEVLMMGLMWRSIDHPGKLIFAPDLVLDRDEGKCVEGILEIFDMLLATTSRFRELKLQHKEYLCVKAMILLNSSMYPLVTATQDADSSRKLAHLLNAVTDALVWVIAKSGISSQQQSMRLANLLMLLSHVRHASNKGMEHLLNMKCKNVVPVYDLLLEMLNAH

On to `CC(C)CC(=O)Nc1ccc(C2=C(c3ccc(O)cc3)[C@H]3O[C@@H]2CC3S(=O)(=O)N(CC(F)(F)F)c2ccc(O)cc2)cc1` (mixture of isomers) [Compound 29k, N-(4-((1R,4R)-3-(4-Hydroxyphenyl)-5-(N-(4-hydroxyphenyl)-N-(2,2,2-trifluoroethyl)sulfamoyl)-7-oxabicyclo[2.2.1]hept-2-en-2-yl)phenyl)-3-methylbutanamide], for which the IC50 in the experiment on T-47D^Y537S cells (Homo sapiens) is over 31000 nM; in the experiment with T-47D cells (Homo sapiens, T47D) it was over 31000 nM; with MCF-7 cells (Homo sapiens, MCF7, 72 h), 1060 ± 190 nM; in the experiment on T-47D^D538G cells (Homo sapiens), over 31000 nM. Further, the values for the Ki at human ERβ LBD and on human ERα LBD were 4.6 nM and 1.15 nM, respectively. For the same compound, on human ERβ LBD, the “RBA ERβ” value came out at 1.45 ± 0.12%. Also, the “ERα degradation (immunoblot)” value at ERα is recorded as “impaired degradation ability”. Moreover, the “RBA ERα” value at human ERα LBD is listed as 2.41 ± 0.21%. Besides, at human ERα LBD, the α/β ratio was found to be 1.66.

On to `CC(C)=CC(=O)Nc1ccc(C2=C(c3ccc(O)cc3)C3CC(S(=O)(=O)N(CC(F)(F)F)c4ccc(O)cc4)C2O3)cc1` (centres unmarked) [29c′], for which the IC50 with T-47D^Y537S cells (cell viability) was 4050 ± 270 nM; in the experiment with T-47D cells (cell viability), 5520 ± 270 nM; in the experiment on MCF-7 cells (cell viability, 72 h), 950 ± 110 nM; with T-47D^D538G cells (cell viability), 5000 ± 360 nM. In addition, the “RBA ERβ” value on human ERβ LBD was 2.05 ± 0.45%. Besides, the Ki on human ERβ LBD (read-out: Ki ERβ) worked out at 3.25 nM; at human ERα LBD (read-out: Ki ERα), 0.18 nM. Moreover, the “ERα degradation (immunoblot)” value at ERα is recorded as “impaired degradation ability”. Moreover, the “RBA ERα” value on human ERα LBD was 15.12% and 15.12 ± 0.31%. The α/β ratio at human ERα LBD worked out at 7.37.

Regarding `CC/C(=C(\c1ccc(O)cc1)c1ccc(OCCN(C)C)cc1)c1ccccc1` [Compound 4-OHT, 4-hydroxytamoxifen, reference compound], the IC50 with LCC-2 cells is 22200 ± 1930 nM; with T-47D^Y537S cells (Homo sapiens) it was 8900 ± 280 nM; with T-47D cells (Homo sapiens, T47D) it was 1950 ± 200 nM; in the experiment with MCF-7 cells (Homo sapiens, MCF7, 72 h), 670 ± 80 nM; in the experiment with T-47D^D538G cells (Homo sapiens), 9130 ± 600 nM. The “Antagonist mode ERβ Eff (%E2)” value at ERβ worked out at 11 ± 3 %E2.

For the compound `CC(C)=CC(=O)Nc1ccc(C2=C(c3ccc(O)cc3)C3CC(S(=O)(=O)N(CC(F)(F)F)c4ccc(C)cc4)C2O3)cc1` (centres unmarked) [Compound 29d, N-(4-(3-(4-Hydroxyphenyl)-6-(N-(p-tolyl)-N-(2,2,2-trifluoroethyl)sulfamoyl)-7-oxabicyclo[2.2.1]hept-2-en-2-yl)phenyl)-3-methylbut-2-enamide], the half-inhibitory concentration (IC50) is over 31000 nM with T-47D^Y537S cells (Homo sapiens); 8330 ± 220 nM in the experiment on T-47D cells (Homo sapiens, T47D); 750 ± 210 nM in the experiment on MCF-7 cells (Homo sapiens, MCF7, 72 h); over 31000 nM in the experiment on T-47D^D538G cells (Homo sapiens). The Ki is 4.87 nM on human ERβ LBD and 0.43 nM at human ERα LBD. Also, on human ERβ LBD, the “RBA ERβ” value was determined as 1.37 ± 0.11%. Further, the “RBA ERα” value on human ERα LBD is 6.49 ± 0.21%. In addition, the α/β ratio at human ERα LBD was 4.74.

For `CC(C)=CC(=O)Nc1ccc(C2=C(c3ccc(O)cc3)C3CC(S(=O)(=O)N(CC(F)(F)F)c4ccccc4)C2O3)cc1` (centres unmarked) [Compound 29e, N-(4-(3-(4-Hydroxyphenyl)-6-(N-phenyl-N-(2,2,2-trifluoroethyl)sulfamoyl)-7-oxabicyclo[2.2.1]hept-2-en-2-yl)phenyl)-3-methylbut-2-enamide], the half-maximal inhibitory concentration (IC50) in the experiment with T-47D^Y537S cells (Homo sapiens) was determined as 1790 ± 170 nM; in the experiment on T-47D cells (Homo sapiens, T47D), 5100 ± 320 nM; in the experiment on MCF-7 cells (Homo sapiens, MCF7, 72 h), 660 ± 120 nM; in the experiment on T-47D^D538G cells (Homo sapiens), 5180 ± 310 nM. Further, the inhibition constant Ki on human ERβ LBD was determined as 23.8 nM; on human ERα LBD, 0.29 nM. In addition, the “RBA ERβ” value on human ERβ LBD was found to be 0.28 ± 0.05%. Besides, the “RBA ERα” value on human ERα LBD is 9.50 ± 0.09%. Further, the α/β ratio at human ERα LBD is listed as 33.9.

Take `CC(C)=CC(=O)Nc1ccc(C2=C(c3ccc(O)cc3)C3OC2CC3S(=O)(=O)N(CC(F)(F)F)c2ccc(F)cc2)cc1` (centres unmarked) [Compound 29g, N-(4-(5-(N-(4-Fluorophenyl)-N-(2,2,2-trifluoroethyl)sulfamoyl)-3-(4-hydroxyphenyl)-7-oxabicyclo[2.2.1]hept-2-en-2-yl)phenyl)-3-methylbut-2-enamide]: the IC50 is over 31000 nM in the experiment with T-47D^Y537S cells (Homo sapiens); 5280 ± 230 nM with T-47D cells (Homo sapiens, T47D); 640 ± 100 nM with MCF-7 cells (Homo sapiens, MCF7, 72 h); 7820 ± 470 nM in the experiment on T-47D^D538G cells (Homo sapiens). Besides, the Ki stood at 6.54 nM at human ERβ LBD and 0.37 nM at human ERα LBD. Moreover, on human ERβ LBD, the “RBA ERβ” value is on record as 1.02 ± 0.13%. Also, at human ERα LBD, the “RBA ERα” value is recorded as 7.52 ± 0.29%. Moreover, the α/β ratio on human ERα LBD is on record as 7.37.

As for `CC(C)=CC(=O)Nc1ccc(C2=C(c3ccc(O)cc3)C3OC2CC3S(=O)(=O)N(CC(F)(F)F)c2cccc(O)c2)cc1` (centres unmarked) [Compound 29h, N-(4-(3-(4-Hydroxyphenyl)-5-(N-(3-hydroxyphenyl)-N-(2,2,2-trifluoroethyl)sulfamoyl)-7-oxabicyclo[2.2.1]hept-2-en-2-yl)phenyl)-3-methylbut-2-enamide], the IC50 with T-47D^Y537S cells (Homo sapiens) came to 2990 ± 220 nM; with T-47D cells (Homo sapiens, T47D), 3920 ± 10 nM; in the experiment on MCF-7 cells (Homo sapiens, MCF7, 72 h), 980 ± 350 nM; in the experiment with T-47D^D538G cells (Homo sapiens) it was 2840 ± 140 nM. Moreover, the Ki was 15.2 nM on human ERβ LBD and 0.35 nM at human ERα LBD. Also, the “RBA ERβ” value on human ERβ LBD is reported as 0.44 ± 0.02%. Besides, on ERα, the “ERα degradation (immunoblot)” value is “effective in inducing ERα degradation”. The “RBA ERα” value at human ERα LBD worked out at 7.89 ± 0.11%. Besides, the α/β ratio at human ERα LBD was 17.93.

As to `CCN(c1ccc(OC)cc1)S(=O)(=O)C1CC2OC1C(c1ccc(O)cc1)=C2c1ccc(NC(=O)C=C(C)C)cc1` (centres unmarked) [Compound 29j, N-(4-(5-(N-Ethyl-N-(4-methoxyphenyl)sulfamoyl)-3-(4-hydroxyphenyl)-7-oxabicyclo[2.2.1]hept-2-en-2-yl)phenyl)-3-methylbut-2-enamide], the IC50 came to 12700 ± 530 nM in the experiment with T-47D^Y537S cells (Homo sapiens); 7920 ± 190 nM in the experiment on T-47D cells (Homo sapiens, T47D); 290 ± 30 nM in the experiment on MCF-7 cells (Homo sapiens, MCF7, 72 h); 8250 ± 450 nM in the experiment on T-47D^D538G cells (Homo sapiens). The Ki at human ERβ LBD worked out at 13.1 nM; on human ERα LBD, 0.63 nM. In addition, the “RBA ERβ” value on human ERβ LBD was found to be 0.51 ± 0.09%. Moreover, the “ERα degradation (immunoblot)” value at ERα is given as “effective in inducing ERα degradation”. In addition, at human ERα LBD, the “RBA ERα” value is given as 4.36 ± 0.33%. Besides, on human ERα LBD, the α/β ratio worked out at 8.55.

As to `Nc1ccc(C2=C(c3ccc(O)cc3)C3OC2CC3S(=O)(=O)N(CC(F)(F)F)c2ccc(O)cc2)cc1` (centres unmarked) [Compound 29l, 5-(4-Aminophenyl)-N,6-bis(4-hydroxyphenyl)-N-(2,2,2-trifluoroethyl)-7-oxabicyclo[2.2.1]hept-5-ene-2-sulfonamide], the IC50 with T-47D^Y537S cells (Homo sapiens) is over 31000 nM; in the experiment on T-47D cells (Homo sapiens, T47D), 8110 ± 370 nM; in the experiment on MCF-7 cells (Homo sapiens, MCF7, 72 h), 3170 ± 330 nM; with T-47D^D538G cells (Homo sapiens), over 31000 nM. The results for the Ki on human ERβ LBD and at human ERα LBD were 2.84 nM and 1.14 nM, respectively. For the same compound, the “RBA ERβ” value on human ERβ LBD worked out at 2.35 ± 0.33%. The “RBA ERα” value at human ERα LBD was determined as 2.43 ± 0.27%. On human ERα LBD, the α/β ratio stood at 1.03.

As to `CC/C(=C(\c1ccccc1)c1ccc(OCCN(C)C)cc1)c1ccccc1` [tamoxifen, reference compound], in the experiment on MCF-7 tumor xenograft, the “TGI (tumor growth inhibition)” value stood at 87%.

The record behind these values is article PMC10692362 (Acta Pharmaceutica Sinica. B, 2023).
